# Test results as given in publication PMC3775715 (Chemistry & biology, 2012).
# Legend:
# recombinant PKM2 = recombinant PKM2 (Homo sapiens, UniProt P14618); assay: Biochemical activity assay against recombinant PKM2; conditions: for reactivation of PKM2 inhibited by phenylalanine: PKM2 preincubated with phenylalanine for 30 min
# Procedure, shortened: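 Recombinant PKM2 was preincubated with phenylalanine for 30 min. Test compound or FBP was then added for 30 min, after which pyruvate kinase activity was measured.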
# A549 cells = assay: Metabolomics of steady-state metabolite levels in A549 cells; assay type: cell-based, human; conditions: 24 hr, 0.5 uM for 9
# Chain of recombinant PKM2 (P14618 whole entry): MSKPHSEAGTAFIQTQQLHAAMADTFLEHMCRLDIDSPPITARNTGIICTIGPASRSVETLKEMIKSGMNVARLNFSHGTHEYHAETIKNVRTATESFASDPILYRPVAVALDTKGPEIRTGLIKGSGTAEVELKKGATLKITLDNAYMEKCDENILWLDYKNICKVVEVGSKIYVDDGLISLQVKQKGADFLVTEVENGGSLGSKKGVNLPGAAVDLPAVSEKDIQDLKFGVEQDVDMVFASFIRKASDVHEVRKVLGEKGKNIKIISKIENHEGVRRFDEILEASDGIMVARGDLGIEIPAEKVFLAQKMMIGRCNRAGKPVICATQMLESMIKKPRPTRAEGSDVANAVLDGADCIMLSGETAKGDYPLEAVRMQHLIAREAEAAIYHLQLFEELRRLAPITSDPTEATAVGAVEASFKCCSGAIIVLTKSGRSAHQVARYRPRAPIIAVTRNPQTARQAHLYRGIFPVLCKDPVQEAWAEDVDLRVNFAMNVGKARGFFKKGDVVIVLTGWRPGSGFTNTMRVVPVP
change in potency for PKM2 inhibited with phenylalanine (recombinant PKM2; PKM2 inhibited with phenylalanine),Structure (SMILES),reactivation of PKM2 inhibited by phenylalanine (recombinant PKM2),changes in steady-state metabolite levels (A549 cells)
,"O=C(COP(=O)(O)O)[C@@H](O)[C@H](O)[C@H](O)COP(=O)(O)O [FBP, fructose 1,6-bisphosphate]",partially reactivate PKM2 to the low basal level of activity,
eight times loss in potency,"N[C@@H](CO)C(=O)O [Serine, serine]",partially restore the activity of PKM2,
,"CCCCS(=N)(=O)CC[C@H](N)C(=O)O (stereo partly shown) [BSO, buthionine sulfoxime]",,induced robust changes in steady-state metabolite pools
